Assays:
[1] = target: Mitogen-activated protein kinase kinase kinase kinase 1 (Homo sapiens) (UniProt Q92918); assay: Inhibition of human recombinant HPK1 at 40 nM related to control ULK1
[2] = target: Insulin-like growth factor 1 receptor (Homo sapiens) (UniProt P08069); assay: Inhibition of human recombinant IGF1R at 40 nM in presence of ATP by radiometric assay relative to control
[3] = target: T1, Aurora kinase A (Homo sapiens) (UniProt O14965); assay: Inhibition of human recombinant AurA at 40 nM in presence of ATP by radiometric assay relative to control
T1 sequence (whole entry): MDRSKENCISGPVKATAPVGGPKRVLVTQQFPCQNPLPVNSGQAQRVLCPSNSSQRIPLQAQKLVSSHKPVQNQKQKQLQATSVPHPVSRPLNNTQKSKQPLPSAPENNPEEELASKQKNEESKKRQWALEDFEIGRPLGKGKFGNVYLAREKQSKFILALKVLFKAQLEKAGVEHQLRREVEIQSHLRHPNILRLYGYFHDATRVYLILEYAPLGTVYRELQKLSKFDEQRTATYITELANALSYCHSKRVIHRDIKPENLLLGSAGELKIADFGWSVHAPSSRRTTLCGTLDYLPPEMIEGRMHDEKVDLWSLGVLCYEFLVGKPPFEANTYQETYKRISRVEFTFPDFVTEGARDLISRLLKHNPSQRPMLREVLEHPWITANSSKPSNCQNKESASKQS
How it was run: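 Panel of 327 recombinant human kinases, each assayed in vitro by radiometric activity assay in duplicate at a single inhibitor concentration per compound, chosen with reference to its ULK1 inhibition. Activity remaining was expressed as percent of vehicle control, and percent inhibition was calculated as 100 minus percent activity remaining.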

[4] = target: [Pyruvate dehydrogenase (acetyl-transferring)] kinase isozyme 4, mitochondrial (Homo sapiens) (UniProt Q16654); assay: Inhibition of human recombinant PDHK4 at 500 nM related to control ULK1
[5] = target: Calcium/calmodulin-dependent protein kinase kinase 1 (Homo sapiens) (UniProt Q8N5S9); assay: Inhibition of human recombinant CaMKK1 at 500 nM in presence of ATP by radiometric assay relative to control
[6] = target: Serine/threonine-protein kinase pim-3 (Homo sapiens) (UniProt Q86V86); assay: Inhibition of human recombinant PIM3 at 500 nM related to control ULK1
[7] = target: T2, Ephrin type-A receptor 1 (Homo sapiens) (UniProt P21709); assay: Inhibition of human recombinant EphA1 at 500 nM in presence of ATP by radiometric assay relative to control
T2 sequence (whole entry): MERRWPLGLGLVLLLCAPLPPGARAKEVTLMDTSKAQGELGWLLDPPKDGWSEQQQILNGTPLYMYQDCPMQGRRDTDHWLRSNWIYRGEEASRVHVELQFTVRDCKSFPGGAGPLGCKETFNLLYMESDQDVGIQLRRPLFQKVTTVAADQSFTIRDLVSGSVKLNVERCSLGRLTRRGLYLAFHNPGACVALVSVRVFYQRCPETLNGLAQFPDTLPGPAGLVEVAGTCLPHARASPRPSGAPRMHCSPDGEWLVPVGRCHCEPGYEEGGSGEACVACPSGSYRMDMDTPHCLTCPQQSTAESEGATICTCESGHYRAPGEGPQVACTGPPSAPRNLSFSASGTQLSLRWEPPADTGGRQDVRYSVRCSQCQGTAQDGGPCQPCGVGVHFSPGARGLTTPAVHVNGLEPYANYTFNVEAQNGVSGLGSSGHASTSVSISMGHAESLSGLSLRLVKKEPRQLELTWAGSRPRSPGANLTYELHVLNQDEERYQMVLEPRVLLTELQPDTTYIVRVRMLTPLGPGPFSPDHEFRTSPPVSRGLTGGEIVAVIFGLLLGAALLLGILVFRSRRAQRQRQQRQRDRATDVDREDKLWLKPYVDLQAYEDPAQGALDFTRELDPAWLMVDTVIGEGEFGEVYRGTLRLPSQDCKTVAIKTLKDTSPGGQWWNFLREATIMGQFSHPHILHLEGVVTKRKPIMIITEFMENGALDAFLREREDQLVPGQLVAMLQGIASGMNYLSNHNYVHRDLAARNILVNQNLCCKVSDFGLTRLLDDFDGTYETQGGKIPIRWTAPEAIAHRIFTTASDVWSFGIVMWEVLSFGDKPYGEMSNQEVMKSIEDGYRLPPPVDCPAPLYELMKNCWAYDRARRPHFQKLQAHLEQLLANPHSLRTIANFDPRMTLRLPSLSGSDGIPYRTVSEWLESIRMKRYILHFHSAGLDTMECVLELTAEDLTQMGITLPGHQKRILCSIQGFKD

[8] = target: Ribosomal protein S6 kinase alpha-4 (Homo sapiens) (UniProt O75676); assay: Inhibition of human recombinant MSK2 at 500 nM in presence of ATP by radiometric assay relative to control
[9] = target: Serine/threonine-protein kinase NIM1 (Homo sapiens) (UniProt Q8IY84); assay: Inhibition of human recombinant NIM1 at 500 nM in presence of ATP by radiometric assay relative to control
[10] = target: Vascular endothelial growth factor receptor 2 (Homo sapiens) (UniProt P35968); assay: Inhibition of human recombinant KDR at 15 nM related to control ULK1
[11] = target: T3, Serine/threonine-protein kinase haspin (Homo sapiens) (UniProt Q8TF76); assay: Inhibition of human recombinant Haspin at 15 nM related to control ULK1
T3 sequence (whole entry): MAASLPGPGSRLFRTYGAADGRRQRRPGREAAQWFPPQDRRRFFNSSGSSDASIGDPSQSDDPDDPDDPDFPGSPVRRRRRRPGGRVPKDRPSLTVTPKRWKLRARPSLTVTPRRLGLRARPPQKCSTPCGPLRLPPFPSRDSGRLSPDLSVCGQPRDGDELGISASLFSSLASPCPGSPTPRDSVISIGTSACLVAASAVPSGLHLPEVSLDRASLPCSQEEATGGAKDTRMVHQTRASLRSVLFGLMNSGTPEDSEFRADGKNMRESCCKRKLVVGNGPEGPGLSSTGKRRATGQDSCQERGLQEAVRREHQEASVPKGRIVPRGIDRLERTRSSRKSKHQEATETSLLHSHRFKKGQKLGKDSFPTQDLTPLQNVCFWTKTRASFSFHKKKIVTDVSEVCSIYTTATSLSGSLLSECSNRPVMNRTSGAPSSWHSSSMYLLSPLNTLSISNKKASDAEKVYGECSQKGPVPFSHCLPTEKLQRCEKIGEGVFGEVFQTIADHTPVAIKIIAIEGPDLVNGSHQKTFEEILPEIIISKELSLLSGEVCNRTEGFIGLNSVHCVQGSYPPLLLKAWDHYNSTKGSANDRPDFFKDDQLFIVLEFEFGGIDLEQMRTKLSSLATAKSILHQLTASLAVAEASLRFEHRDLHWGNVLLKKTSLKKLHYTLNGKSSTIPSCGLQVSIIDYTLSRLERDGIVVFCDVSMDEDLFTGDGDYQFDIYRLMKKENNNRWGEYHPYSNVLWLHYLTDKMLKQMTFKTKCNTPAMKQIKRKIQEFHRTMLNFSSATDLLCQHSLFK

Chain of Mitogen-activated protein kinase kinase kinase kinase 1 (Homo sapiens) (Q92918 whole entry, looked up): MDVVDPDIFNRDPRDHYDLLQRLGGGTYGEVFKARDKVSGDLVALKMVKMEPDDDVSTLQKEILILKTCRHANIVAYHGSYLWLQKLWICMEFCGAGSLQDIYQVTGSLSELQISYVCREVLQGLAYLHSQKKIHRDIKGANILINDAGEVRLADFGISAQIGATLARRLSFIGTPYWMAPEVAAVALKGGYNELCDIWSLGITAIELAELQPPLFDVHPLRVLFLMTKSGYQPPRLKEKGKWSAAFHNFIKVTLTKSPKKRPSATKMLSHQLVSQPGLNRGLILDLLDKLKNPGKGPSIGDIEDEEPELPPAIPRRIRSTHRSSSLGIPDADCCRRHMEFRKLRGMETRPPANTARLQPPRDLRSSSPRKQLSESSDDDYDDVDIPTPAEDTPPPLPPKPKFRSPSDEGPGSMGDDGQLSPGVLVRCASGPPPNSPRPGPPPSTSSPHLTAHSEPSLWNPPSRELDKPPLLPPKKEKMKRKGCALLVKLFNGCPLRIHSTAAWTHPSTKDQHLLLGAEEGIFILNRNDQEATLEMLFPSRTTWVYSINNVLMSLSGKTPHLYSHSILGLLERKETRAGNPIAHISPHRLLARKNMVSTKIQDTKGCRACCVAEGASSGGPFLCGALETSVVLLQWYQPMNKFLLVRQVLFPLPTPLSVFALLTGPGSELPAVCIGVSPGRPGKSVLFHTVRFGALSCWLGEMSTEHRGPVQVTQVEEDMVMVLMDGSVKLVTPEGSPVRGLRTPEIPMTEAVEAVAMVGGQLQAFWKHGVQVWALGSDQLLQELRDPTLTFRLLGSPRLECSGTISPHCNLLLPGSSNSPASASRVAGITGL
Chain of Serine/threonine-protein kinase NIM1 (Homo sapiens) (Q8IY84 whole entry): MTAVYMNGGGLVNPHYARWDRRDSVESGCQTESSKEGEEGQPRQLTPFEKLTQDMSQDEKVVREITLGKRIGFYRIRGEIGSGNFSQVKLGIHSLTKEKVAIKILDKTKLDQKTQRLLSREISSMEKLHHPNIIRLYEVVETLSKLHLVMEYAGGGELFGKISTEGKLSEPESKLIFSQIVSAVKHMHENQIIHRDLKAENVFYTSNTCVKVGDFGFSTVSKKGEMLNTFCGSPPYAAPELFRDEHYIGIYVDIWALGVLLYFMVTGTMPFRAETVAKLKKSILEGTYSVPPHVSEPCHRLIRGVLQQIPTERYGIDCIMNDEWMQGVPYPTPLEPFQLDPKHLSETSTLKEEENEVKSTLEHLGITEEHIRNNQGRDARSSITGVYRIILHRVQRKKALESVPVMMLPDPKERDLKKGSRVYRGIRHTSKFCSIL
Chain of [Pyruvate dehydrogenase (acetyl-transferring)] kinase isozyme 4, mitochondrial (Homo sapiens) (Q16654 whole entry, looked up): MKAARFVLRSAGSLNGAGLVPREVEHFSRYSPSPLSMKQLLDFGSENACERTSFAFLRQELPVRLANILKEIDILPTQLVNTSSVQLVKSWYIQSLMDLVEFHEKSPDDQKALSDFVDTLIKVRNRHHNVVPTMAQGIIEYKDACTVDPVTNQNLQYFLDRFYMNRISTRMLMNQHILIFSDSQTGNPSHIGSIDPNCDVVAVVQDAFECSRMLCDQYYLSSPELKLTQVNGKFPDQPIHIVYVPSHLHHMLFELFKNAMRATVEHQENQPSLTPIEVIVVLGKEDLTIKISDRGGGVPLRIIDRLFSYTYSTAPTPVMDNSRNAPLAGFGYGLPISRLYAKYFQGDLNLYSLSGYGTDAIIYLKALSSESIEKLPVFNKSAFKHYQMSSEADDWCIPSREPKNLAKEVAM
Chain of Vascular endothelial growth factor receptor 2 (Homo sapiens) (P35968 whole entry): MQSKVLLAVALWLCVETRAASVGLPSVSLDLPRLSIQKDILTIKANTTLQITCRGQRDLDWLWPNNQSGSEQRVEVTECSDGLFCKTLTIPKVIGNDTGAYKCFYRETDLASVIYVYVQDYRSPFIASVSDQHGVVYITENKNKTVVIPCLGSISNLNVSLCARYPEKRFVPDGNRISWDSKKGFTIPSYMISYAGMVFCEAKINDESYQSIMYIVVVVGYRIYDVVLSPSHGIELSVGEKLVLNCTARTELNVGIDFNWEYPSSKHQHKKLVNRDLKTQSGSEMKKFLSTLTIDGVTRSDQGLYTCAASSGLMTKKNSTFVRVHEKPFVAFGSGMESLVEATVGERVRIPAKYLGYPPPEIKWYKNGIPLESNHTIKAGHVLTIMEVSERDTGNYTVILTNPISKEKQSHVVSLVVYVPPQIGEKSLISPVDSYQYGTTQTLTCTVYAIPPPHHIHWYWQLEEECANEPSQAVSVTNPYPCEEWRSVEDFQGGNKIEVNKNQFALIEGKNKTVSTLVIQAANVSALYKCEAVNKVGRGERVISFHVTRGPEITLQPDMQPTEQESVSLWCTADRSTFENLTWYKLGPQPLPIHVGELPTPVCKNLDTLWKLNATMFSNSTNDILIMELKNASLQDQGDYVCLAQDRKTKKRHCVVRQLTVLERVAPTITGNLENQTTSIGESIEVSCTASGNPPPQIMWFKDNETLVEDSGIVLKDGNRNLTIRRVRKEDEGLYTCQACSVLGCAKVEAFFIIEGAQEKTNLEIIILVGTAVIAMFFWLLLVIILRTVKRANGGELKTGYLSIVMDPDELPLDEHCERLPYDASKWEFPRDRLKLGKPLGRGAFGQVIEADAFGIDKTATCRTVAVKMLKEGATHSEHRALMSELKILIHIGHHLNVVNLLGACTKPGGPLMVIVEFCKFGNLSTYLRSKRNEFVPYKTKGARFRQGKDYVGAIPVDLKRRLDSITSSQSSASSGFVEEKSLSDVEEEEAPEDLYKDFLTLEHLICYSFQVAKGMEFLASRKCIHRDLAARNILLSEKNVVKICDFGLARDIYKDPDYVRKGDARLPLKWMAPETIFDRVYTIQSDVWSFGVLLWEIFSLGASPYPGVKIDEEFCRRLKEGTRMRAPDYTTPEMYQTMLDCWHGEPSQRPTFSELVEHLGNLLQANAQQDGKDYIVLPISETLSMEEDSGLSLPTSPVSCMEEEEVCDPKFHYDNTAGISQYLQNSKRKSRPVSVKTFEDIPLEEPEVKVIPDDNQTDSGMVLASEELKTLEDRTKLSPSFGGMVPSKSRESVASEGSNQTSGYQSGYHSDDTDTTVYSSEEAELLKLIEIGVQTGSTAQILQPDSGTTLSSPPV
Chain of Ribosomal protein S6 kinase alpha-4 (Homo sapiens) (O75676 whole entry, looked up): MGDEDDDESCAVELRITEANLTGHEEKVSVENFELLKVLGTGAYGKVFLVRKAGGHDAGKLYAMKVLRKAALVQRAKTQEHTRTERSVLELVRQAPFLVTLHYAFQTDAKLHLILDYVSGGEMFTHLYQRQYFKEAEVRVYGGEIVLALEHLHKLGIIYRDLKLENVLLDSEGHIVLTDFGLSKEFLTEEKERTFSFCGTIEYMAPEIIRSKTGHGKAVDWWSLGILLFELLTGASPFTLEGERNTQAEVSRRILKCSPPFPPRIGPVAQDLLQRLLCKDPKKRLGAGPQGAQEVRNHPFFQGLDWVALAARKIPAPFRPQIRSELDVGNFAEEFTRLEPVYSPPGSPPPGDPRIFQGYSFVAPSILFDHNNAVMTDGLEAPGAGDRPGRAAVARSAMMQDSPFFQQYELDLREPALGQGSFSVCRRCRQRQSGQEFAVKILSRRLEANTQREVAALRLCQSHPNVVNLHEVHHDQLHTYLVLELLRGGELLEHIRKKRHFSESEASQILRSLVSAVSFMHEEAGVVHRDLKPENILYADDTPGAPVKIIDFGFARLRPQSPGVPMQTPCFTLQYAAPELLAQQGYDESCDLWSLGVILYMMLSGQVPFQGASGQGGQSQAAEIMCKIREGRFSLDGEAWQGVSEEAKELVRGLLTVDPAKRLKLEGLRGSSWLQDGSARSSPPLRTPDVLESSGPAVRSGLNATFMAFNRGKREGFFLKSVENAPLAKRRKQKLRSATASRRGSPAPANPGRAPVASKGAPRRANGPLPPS
Chain of Calcium/calmodulin-dependent protein kinase kinase 1 (Homo sapiens) (Q8N5S9 whole entry, looked up): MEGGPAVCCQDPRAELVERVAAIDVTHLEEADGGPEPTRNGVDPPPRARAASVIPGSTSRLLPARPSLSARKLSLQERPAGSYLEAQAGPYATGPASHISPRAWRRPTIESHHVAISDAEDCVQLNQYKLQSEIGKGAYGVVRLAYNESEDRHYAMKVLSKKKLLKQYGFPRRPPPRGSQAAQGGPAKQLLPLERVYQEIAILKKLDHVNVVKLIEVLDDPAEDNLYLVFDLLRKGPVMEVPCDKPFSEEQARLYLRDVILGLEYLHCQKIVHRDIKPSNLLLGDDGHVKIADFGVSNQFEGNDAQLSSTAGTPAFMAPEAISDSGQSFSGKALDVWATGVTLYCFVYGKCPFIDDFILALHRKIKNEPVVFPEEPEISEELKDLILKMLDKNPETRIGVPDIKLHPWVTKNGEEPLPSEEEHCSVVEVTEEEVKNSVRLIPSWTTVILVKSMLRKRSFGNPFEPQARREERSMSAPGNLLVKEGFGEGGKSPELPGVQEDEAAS

**Q.** `O=C(N[C@@H](C1CC1)C(F)(F)F)c1cc(-c2cnn3cc(-c4ccc(F)cc4)cnc23)cs1` was tested. Which fold change (FC) [1] did it give?
**A.** Its fold change (FC) is 0.

**Q.** And the inhibition [2]?
**A.** Its inhibition is 0%.

**Q.** What about the inhibition [3] of the same molecule?
**A.** Its inhibition is 22%.

**Q.** `CNC(=O)c1ccccc1Oc1nc(Nc2cc(OC)c(OC)c(OC)c2)ncc1Br` was tested. Which fold change (FC) [4] did it give?
**A.** The fold change (FC) was 0.07.

**Q.** And the inhibition [5]?
**A.** The inhibition was 8%.

**Q.** What about the fold change (FC) [6] of the same molecule?
**A.** Its fold change (FC) is 0.

**Q.** And the inhibition [7]?
**A.** Its inhibition is 13%.

**Q.** What about the inhibition [8] of the same molecule?
**A.** The inhibition was 0%.

**Q.** What about the inhibition [9] of the same molecule?
**A.** The inhibition was 0%.

**Q.** Which fold change (FC) [10] does the source give for `CC(C)[C@H](NC(=O)c1cc(-c2cnn3cc(-c4ccc(OCCN5CCCCC5)cc4)cnc23)cs1)C(F)(F)F` here?
**A.** Its fold change (FC) is 0.23.

**Q.** And the fold change (FC) [11]?
**A.** Its fold change (FC) is 0.

From ChEMBL document CHEMBL5653631, “A Potent and Selective ULK1 Inhibitor Suppresses Autophagy and Sensitizes Cancer Cells to Nutrient Stress” (iScience, 2018)
